IDH1 mut inh: inhibitors of human IDH1 R132H. O75874. IDH1 R132H reductase, diaphorase/resazurin fluorescence, 60 min. inhibition, % at 10 µM. hit rate 0.18% among 70,000. AID 624101; in the data active = inhibition above about 34%; inconclusive = no clear call, values can overlap the other calls; inactive = below about 11%
Target sequence (O75874 whole entry R132H): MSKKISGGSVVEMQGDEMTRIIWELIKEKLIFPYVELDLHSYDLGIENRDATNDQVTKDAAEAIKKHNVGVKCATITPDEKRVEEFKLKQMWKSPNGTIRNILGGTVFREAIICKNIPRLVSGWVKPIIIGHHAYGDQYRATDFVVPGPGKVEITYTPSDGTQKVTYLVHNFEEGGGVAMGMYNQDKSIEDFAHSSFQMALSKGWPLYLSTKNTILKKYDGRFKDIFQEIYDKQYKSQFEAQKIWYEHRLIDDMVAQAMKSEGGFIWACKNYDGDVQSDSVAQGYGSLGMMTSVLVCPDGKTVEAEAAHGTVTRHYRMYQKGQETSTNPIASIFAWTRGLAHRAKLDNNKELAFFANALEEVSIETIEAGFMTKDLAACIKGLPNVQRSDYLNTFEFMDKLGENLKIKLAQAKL
Pf Dd2 growth: blocks growth of Plasmodium falciparum Dd2 parasites; AID 1159554; P. falciparum Dd2 growth, SYBR Green, 72 h; active compounds read low; hit rate 2.3% among 94,000; activity change, % at 10 µM; in the data active = activity change below about -80%; inconclusive = no clear call, values can overlap the other calls
KDM4C inh: inhibitors of human demethylase GASC-1 KDM4C; GST-KDM4C 2-372, H3K9me3 peptide, LANCE TR-FRET; inhibition, % at 12.5 µM; hit rate 0.15% among 96,000; AID 720574;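 active = mean replicate inhibition above about 25%, with at least 55% of replicates also reaching it, limit read from the data, passing the limit was not always enough; inconclusive = only one of those two conditions met; inactive = neither condition met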
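Material: GST-tagged GASC-1 (JMJD2C) catalytic fragment, aa 2-372 / Quantity: enzyme final amount 10 nM / Medium: HEPES buffer, pH 7.5, plus ascorbate / Doses: one test concentration per compound / Incubation: 30 min reaction, 60 min detection, RT / Measured by: LANCE TR-FRET / Read-out: inhibition from TR-FRET ratio decrease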
T cruzi growth-1: T. cruzi proliferation inhibition; hit rate 5.9% among 77,000; T. cruzi beta-gal in NIH3T3, GalScreen luminescence, 90 h; AID 624255; inhibition, % at 8.34 µM;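 active = mean inhibition above about 93%, with at least 55% of replicates each passing it, limit read from the data, passing the limit was not always enough; inconclusive = only one of those two conditions holds; inactive = neither condition holds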
T cruzi growth-2: Trypanosoma cruzi proliferation inhibition; T. cruzi beta-gal in NIH3T3, GalScreen luminescence, 90 h; inhibition, % at 8.35 µM; shares compounds with T cruzi growth-1; hit rate 72% among 5,600;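 active = mean replicate inhibition above about 95% and at least 55% of replicates individually reaching it, limit read from the data; inconclusive = only one of the two criteria is met; inactive = neither criterion is met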
T cruzi growth-3: Trypanosoma cruzi proliferation inhibition. AID 651740. shares compounds with T cruzi growth-1. T. cruzi beta-gal in NIH3T3, GalScreen luminescence, 90 h. inhibition, % at 2.09 µM. hit rate 21% among 5,600;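 active = mean inhibition above about 95%, with at least 55% of replicates also reaching it, limit read from the data; inconclusive = meets just one of the two conditions; inactive = meets neither condition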
3T3 cytotox: NIH/3T3 (mouse) viability loss; cytotoxicity (signal decrease), % at 8.35 µM; AID 651742; NIH/3T3 viability, CellTiter-Glo ATP luminescence, 90 h; hit rate 14% among 5,600; shares compounds with T cruzi growth-1;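 active = mean signal decrease across replicates above about 35% based on untreated-well scatter, with enough replicates individually passing, limit read from the data; inconclusive = no rule stated though some were filed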
3T3 cytotox 2: cytotoxicity in mouse NIH/3T3 fibroblasts; shares compounds with T cruzi growth-1; NIH/3T3 viability, CellTiter-Glo ATP luminescence, 90 h; inhibition, % at 24.9 µM; hit rate 56% among 5,600; AID 651744;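 active = mean loss of cell viability signal at or above a set limit, and enough replicates individually reaching it; inconclusive = meets only the mean limit or only the replicate share; inactive = meets neither condition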
Hits are given with their value; – = inactive; ? = inconclusive; · = no result shown. In the library only some 5.8% were active in any assay of this set; here they are far more common.

SMILES	IDH1 mut inh	Pf Dd2 growth	KDM4C inh	T cruzi growth-1	T cruzi growth-2	T cruzi growth-3	3T3 cytotox	3T3 cytotox 2
N#C[C@H]1[C@H](c2ccc(-c3ccc(F)cc3)cc2)[C@@H](CO)N1C(=O)Cc1ccccc1	·	–	–	?	98.2	–	39.8	96.0
Cc1cc(C)c(C)c(OCC(O)Cn2cnc3ccccc32)c1 (configuration not stated)	–	·	·	·	·	·	·	·
C[C@@H]1CCCCO[C@H](CN(C)C(=O)Nc2ccc(C(F)(F)F)cc2)[C@H](C)CN([C@@H](C)CO)C(=O)c2cc(N(C)C)ccc2O1	–	–	–	–	·	·	·	·
N#Cc1cccc(-c2ccc([C@@H]3[C@@H](CO)N4CCCCN(Cc5ccccc5F)C[C@H]34)cc2)c1	·	–	–	–	·	·	·	·
C[C@@H]1CCCCO[C@H](CN(C)Cc2ccc3c(c2)OCO3)[C@H](C)CN([C@@H](C)CO)C(=O)c2cc(NC(=O)c3ccncc3)ccc2O1	–	–	–	112	–	–	–	–
C[C@H](CO)N1C[C@H](C)[C@H](CN(C)Cc2ccc(Cl)c(Cl)c2)OCc2ccccc2-c2c(n(C)c3ccccc23)C1=O	·	–	–	·	·	·	·	·
C[C@H]1CN([C@@H](C)CO)S(=O)(=O)c2ccc(C#Cc3ccccc3)cc2O[C@@H]1CN(C)C(=O)Nc1ccc2c(c1)OCO2	–	–	–	130.8	106.0	–	–	–
C[C@H](CO)N1C[C@H](C)[C@@H](CN(C)C)OCc2ccccc2-c2c(n(C)c3ccccc23)C1=O	–	–	–	?	–	–	–	–
COC(=O)COc1ccc(NC(=O)c2ccc([N+](=O)[O-])c(C)c2)cc1	–	·	·	·	·	·	·	·
C[C@@H]1CN([C@H](C)CO)S(=O)(=O)c2ccc(C#CCN(C)C)cc2O[C@H]1CN(C)C(=O)C1CCC1	–	–	–	100	?	100	–	–
O=C(Nc1cccc(F)c1)N1CCCCN2[C@H](CO)[C@@H](c3ccc(C#Cc4cccnc4)cc3)[C@@H]2C1	·	–	–	105.4	109.2	?	–	81.4
CCCC#Cc1ccc2c(c1)O[C@H](CN(C)C(=O)NCCC)[C@@H](C)CN([C@H](C)CO)S2(=O)=O	–	–	–	–	·	·	·	·
C[C@H](O)C#Cc1ccc([C@H]2[C@@H](CO)N3CCCCN(C(=O)c4cccc(F)c4)C[C@@H]23)cc1	·	–	–	103.9	–	–	–	–
CCOC(=O)c1c(NC(=O)COc2ccccc2C)sc2c1CCC2	–	·	·	·	·	·	·	·
Cc1ccc(S(=O)(=O)Nc2ccc3c(c2)C(=O)N([C@@H](C)CO)C[C@@H](C)[C@H](CN(C)C(=O)Nc2cccc4ccccc24)OCCCC[C@@H](C)O3)cc1	–	–	–	103	109	–	–	–
O=C(Nc1ccccc1F)N1CCCCN2[C@H](CO)[C@H](c3ccc(C#Cc4cccnc4)cc3)[C@@H]2C1	·	?	–	107.0	109.9	–	43.5	?
C[C@H](CO)N1C[C@H](C)[C@H](CN(C)S(=O)(=O)c2cccs2)Oc2ncc(-c3cccc(C(F)(F)F)c3)cc2C1=O	–	–	–	106.3	102.6	–	–	26.7
CC(=O)Nc1ccc(OCC(=O)Nc2ccc(Cl)c(Cl)c2)cc1	–	·	·	·	·	·	·	·
C[C@@H]1CN([C@@H](C)CO)S(=O)(=O)c2ccc(C#CCN(C)C)cc2O[C@H]1CN(C)C(=O)C1CCC1	·	–	–	104	108	99	–	–
Nc1nc(CN2CCN(C(=O)c3ccco3)CC2)nc(N2CCCc3ccccc32)n1	–	·	·	·	·	·	·	·
C[C@H]1CN([C@@H](C)CO)C(=O)CCCn2cc(nn2)CO[C@H]1CN(C)C(=O)c1ccc(N2CCN(C)CC2)cc1	–	–	–	?	–	–	–	–
O=C(CSc1nnc(-c2ccc(Br)cc2)o1)Nc1cc(C(F)(F)F)ccc1Cl	–	·	·	·	·	·	·	·
